This note sets out measurements from ChEMBL document CHEMBL1121406, “Synthesis, in vitro opiate activity, and intramolecular tyrosine--tryptophan distances of [4-tryptophan]enkephalin analogues. A reassessment of conformational models of enkephalin in solution” (1980).

Peptide text beside a SMILES is read from it.

The experiment is filed under the species Cavia porcellus. Put plainly: Relative narcotic agonistic activity was performed by inhibition of electrically evoked contractions compared with [Met5]-enkephalin (100%) in guinea pig ileum. Format: functional. More on the design: scale not given: the % may be the effect or the level left. An outline of the steps:
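Isolated guinea pig ileum; inhibition of electrically evoked contractions as agonist read-out. Single pulses of 4-ms duration at 3 to 6 V; isometric contractions recorded. Potency expressed relative to [Met5]enkephalin taken as 100%.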

Turning to `COc1ccc(C[C@H](N)C(=O)NCC(=O)NCC(=O)N[C@@H](Cc2c[nH]c3ccccc23)C(=O)N[C@@H](CCSC)C(=O)O)cc1`, the Activity came out at 0.5%.

In turn, `CSCC[C@H](NC(=O)[C@H](Cc1c[nH]c2ccccc12)N(C)C(=O)CNC(=O)CNC(=O)[C@@H](N)Cc1ccc(O)cc1)C(=O)O` gave an Activity of 39%.

Take `N[C@@H](Cc1ccc(O)cc1)C(=O)NCC(=O)NCC(=O)N[C@@H](Cc1c[nH]c2ccccc12)C(=O)N1CCC[C@H]1C(=O)O`: the Activity was determined as 1%.

For `CSCC[C@H](NC(=O)[C@H](Cc1ccccc1)NC(=O)CNC(=O)CNC(=O)[C@@H](N)Cc1ccc(O)cc1)C(=O)O`, the Activity is on record as 100%.

As to `CC(C)C[C@@H](C(=O)O)N(C)C(=O)[C@H](Cc1c[nH]c2ccccc12)NC(=O)CNC(=O)CNC(=O)[C@@H](N)Cc1ccc(O)cc1`, the Activity stood at 4%.

`CC(C)C[C@H](NC(=O)[C@H](Cc1c[nH]c2ccccc12)NC(=O)CNC(=O)CNC(=O)[C@@H](N)Cc1ccc(O)cc1)C(=O)O` yielded an Activity of 10%.

Turning to `COc1ccc(C[C@H](N)C(=O)NCC(=O)NCC(=O)N[C@@H](Cc2ccccc2)C(=O)N[C@@H](CCSC)C(=O)O)cc1`, the Activity was determined as 2%.

Turning to `CC(C)C[C@@H](C(=O)O)N(C)C(=O)[C@H](Cc1ccccc1)NC(=O)CNC(=O)CNC(=O)[C@@H](N)Cc1ccc(O)cc1`, the Activity is reported as 70%.

The compound `N[C@@H](Cc1ccc(O)cc1)C(=O)NCC(=O)NCC(=O)N[C@@H](Cc1ccccc1)C(=O)N1CCC[C@H]1C(=O)O` came in with an Activity of 1%.

Consider `CSCC[C@H](NC(=O)[C@H](Cc1c[nH]c2ccccc12)NC(=O)CNC(=O)CNC(=O)[C@@H](N)Cc1ccc(O)cc1)C(=O)O` (H-YGGWM-OH), for which the Activity amounted to 27%.

`CC(C)C[C@H](NC(=O)[C@H](Cc1ccccc1)NC(=O)CNC(=O)CNC(=O)[C@@H](N)Cc1ccc(O)cc1)C(=O)O` [ENKEPHALIN] displayed an Activity of 24%.
